Calls of active or inactive are those of the source. The calls are words filed in the database; no cut-off is given here. Where only a bound is given, the exact number is not on record here.

For ten compounds, Activity and EC50 results are on record in ChEMBL document CHEMBL3739324, “Characterization and Biological Evaluation of Diterpenoids from Casearia graveolens” (J Nat Prod, 2015).

For assay [1], the system named is PC-12. Nature of the assay: Induction of neurite outgrowth in rat PC12 cells incubated for 96 hrs by phase contrast microscopy. The format is functional, cell-based. In a few lines:
(§1)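 PC12 cells grown at 37 °C in DMEM with 5% FBS, 5% horse serum, penicillin/streptomycin, 5% CO2. Dissociated with 1 mM EGTA in PBS for 15 min, seeded at 3 × 10^4 cells/well on poly-L-lysine. After 24 h, switched to medium with 1% FBS, 1% HS, graded compound levels, with or without NGF (20 ng/mL; 100 ng/mL positive control), for 96 h.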

Assay [2] has as its system PC-12. Nature of the assay: Stimulation of NGF-mediated neurite outgrowth in rat PC12 cells incubated for 96 hrs by phase contrast microscopy. The format is functional, cell-based. Particulars: for EC50: PC-12, 96 h. In a few lines: as §1

In the case of `C=CC(=C)CC[C@]1(C)[C@H](C)C[C@H](OC)[C@@]23C(=C[C@H](OC(=O)CCC)C[C@@H]12)[C@@H](OC(C)=O)O[C@H]3OC(C)=O`, the outcome with PC-12 [1] was inactive. Further, a half-maximal effect with PC-12 [2] (EC50) was put at 28.7 µM.
On to `C=CC(=C)CC[C@]1(C)[C@H](C)C[C@H](OC)[C@@]23C(=C[C@H](OC(=O)CCC)C[C@@H]12)[C@@H](OC)O[C@H]3OC(C)=O`, for which, in the assay with PC-12 [1], the outcome was inactive. The compound also yielded an EC50 in the assay with PC-12 [2] of 20.6 µM.
Consider `C=CC(=C)CC[C@]1(C)[C@H](C)CC[C@@]23[C@H](OC(C)=O)O[C@H](OC(=O)CCC)[C@@H]2CC(=O)C[C@@H]13`, for which, in the assay with PC-12 [2], the result was inactive.
With `C=CC(=C)CC[C@]1(C)[C@H](C)C[C@H](OC)[C@@]23C(=C[C@H](O)C[C@@H]12)[C@@H](OC)O[C@H]3OC`, the outcome in the assay on PC-12 [1] was inactive. In the assay with PC-12 [2], this compound returned a concentration giving a half-maximal response (EC50) of 3.3 µM.
For the compound `C=CC(=C)CC[C@]1(C)[C@H](C)C[C@H](OC)[C@@]23C(=C[C@H](OC(=O)CC)C[C@@H]12)[C@@H](OC(=O)CCC)O[C@H]3OC(C)=O`, the outcome with PC-12 [1] was inactive. The EC50 with PC-12 [2] was above 45 µM.
For the compound `C=CC(=C)CC[C@]1(C)[C@H](C)CC[C@@]23C(=C[C@H](OC(=O)CCC)C[C@@H]12)[C@@H](OC(=O)CCC)O[C@H]3OC(C)=O`, in the assay with PC-12 [2], the outcome was inactive.
Same read-out and setting: the entry for `C=CC(=C)CC[C@]1(C)[C@H](C)CC[C@@]23C(=C[C@H](O)C[C@@H]12)[C@@H](OC)O[C@H]3OC(C)=O` is “inactive”; for `C=CC(=C)CC[C@]1(C)[C@H](C)CC[C@@]23C(=C[C@H](O)C[C@@H]12)[C@@H](OC(=O)CCC)O[C@H]3OC(C)=O` it is “inactive”.
For `C=CC(=C)CC[C@]1(C)[C@H](C)C[C@H](OC)[C@@]23C(=C[C@H](OC(=O)CC)C[C@@H]12)[C@@H](OC)O[C@H]3OC(C)=O`, the outcome in the assay on PC-12 [1] was inactive. Moreover, in the assay on PC-12 [2], the EC50 was 4.4 µM.
Take `C=CC(=C)CC[C@]1(C)[C@H](C)CC[C@@]23C(=C[C@H](OC(=O)CCC)C[C@@H]12)[C@@H](OC(C)=O)O[C@H]3OC(C)=O`: the outcome in the assay on PC-12 [2] was inactive.

The EC50 is the concentration at which the effect is half-maximal. Read a low EC50 as an effect from little substance.
